Test results: the EternaBench riboswitch data

Test system: MS2 coat protein
Assay: apparent Kd, MS2 coat protein; higher = weaker binding; RNA-MaP array; FMN 200 µM where present
In short: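 The apparent Kd comes from binding curves fitted cluster by cluster, filtered, and summarised as a median. Those curves followed SNAP-549-labelled MS2 coat protein from 0.7 or 1.5 nM, doubling to 3 µM, on Illumina sequencing-chip clusters where stalled E. coli RNA polymerase had transcribed the designs, without and then with constant ligand. The buffer was 100 mM Tris-HCl pH 7.5, 80 mM KCl, 4 mM MgCl2, BSA, DTT, yeast tRNA and Tween-20, and green signal was normalised to red-channel RNA signal and control-cluster median Fmax.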

[1] = designed as: OFF switch for flavin mononucleotide, no ligand
[2] = ligand present: flavin mononucleotide, designed as: OFF switch for flavin mononucleotide
[3] = designed as: ON switch for flavin mononucleotide, no ligand
[4] = ligand present: flavin mononucleotide, designed as: ON switch for flavin mononucleotide

Sequence	apparent Kd [1] [nM]	apparent Kd [2] [nM]	apparent Kd [3] [nM]	apparent Kd [4] [nM]
AUCCAGCGAGGAUAUACUUUGAUUUUUUCGUUUUGUCUCGAACAUGAGGAUCACCCAUGUAGAAGGUGCUUCAC	67.1	59.8	–	–
UUGAAGAUAGGAUAUACGAGGAGAGGAGAGAGAAGGUGAGGACAUGAGGAUCACCCAUGUAGAAGGAUCAGGAA	81.5	62.5	–	–
CAGCGGCAAGGAUAUACAUGAGGAUCACCCAUGUGGUCCCGCUAUAGUAACUUAGCUUGUAGAAGGUGCAGCUA	36.5	218	–	–
CGACGAGUGGAGAAGGACUUUGACUAGCACAGGGUAGGAUAUCCACAUGAGGAUCACCCAUGUAGGAUACUUAUUGGGCCGCCU	6.96	22.8	–	–
GAGUGGUAGAGAGGAUAUGCAUUGUUAUUAAAUGCAGAAGGUUUUAACAUGAGGAUCACCCAUGUAGGACUAUUCCUGUGUUUC	–	–	15.5	13.6
GGUAUACUGCAGGAUAUUAGCUGAGAUAUCCGCUGAGAAGGGCAGACAUGAGGAUCACCCAUGUACCGAGUAGU	31.9	18.8	–	–
UACAUGUAAGGAUAUGUAAAAUCAAAACAAGAACGAUAAAGACAGAAGGUACAUGAGGAUCACCCAUGUGUCCC	20.5	21.4	–	–
ACAUGAGGAUCACCCAUGUUAAAUGAGGAUAUAUGACUGCACAUGAGGUUCACCCAUGUUCUACCGUAGAAGGUAUAAAUAAUU	–	–	71.7	76.1
UAAUAUUUAUGAUAUUAUUACAUUAGAAGGCUAGACAUGUGGAUACAUGAGGAUCACCCAUGUAUAGAGGAUAUAGACAUAUAG	25.8	42.6	–	–
UUAACUCAUGUAGGAUAUGCAUGGCGAAGCUACGCAGAAGGACAUGAGGAUCACCCAUGUUCUAGCGUCUGAAUACAGAUGCAA	53.7	303	–	–
AUACACUUUCGAGGAUAUCGGUGAUAAAUUUUACGAGAAGGCGAUAAAAGAUAUAAUCUUAUAUACAUGAGGAUCACCCAUGUU	–	–	27.3	25.1
AUUUUUUGUCAUGUACAUGAGGAACAUGAGGAUCACCCAUGUAGAAGGAAUUUUUUUAAGUUUAGUUAGGAUAUACAUAUAUUA	47.7	28.6	–	–
AAAAUCUAUAGAGGAUAUCGUUCUUAAAGAGAAUGAGAAGGCUAACAAUCAUGAGGACAUGAGGAUCACCCAUGUUGUGACCAU	–	–	19.1	9.71
UCGCCUUAGUAAGGAUAUCACAUGAGGAUCACCCAUGUGGGCGUGACACGGUGAGAAGGUACGCGGCGAAGGUGCCAAGGCAUC	387	44	–	–
UUUCCCUGUGUGAGGAUAUACUUGUUUGGGUUUUUGUAGAAGGCACAUGAGGAUCACCCAUGUACUCUGUCGUG	23.3	55.8	–	–
AAUAUAAAAGAGCUGGAUACUCAAACAUGAGGAUCACCCAUGUAGGAUAUCAGCACGAUAAGUGCUGAGAAGGACAACCAGCUC	14.6	15.6	–	–
GCAUGCAAGUAGAAGGACGGAUAUUUUGAAAACGUAGGAUAUACAGAAUCAUAUCCACAAGGUAACAUGAGGAUCACCCAUGUA	10.5	9.58	–	–
GGGUGAUGUAGAGGAUAUCCAGGACGAUACAGAGGAGAAGGCUACAUGAGGAUCACCCAUGUCACCGGGAUAAAGCUGUAGAGU	39.8	109	–	–

Sequence	apparent Kd [1] [nM]	apparent Kd [2] [nM]	apparent Kd [3] [nM]	apparent Kd [4] [nM]
AAGAAGUCAGGAUAUGCUGCUCGUCACUUGCGUGAUGAGUAGCAGAAGGGACAUGAGGAUCACCCAUGUAAAGA	32.5	67.4	–	–
UCACGGGAUUGAGGAUAUAUAUUAAUUUUUACAAUAGAAGGCAAAUUGUUAGUUUUUUCACUUUACAUGAGGAUCACCCAUGUU	26.2	24	–	–
CCUCCGCAUUAGGAUAUCGUCACGGAAACGUGACGAGAAGGAAUGACAUGAGGAUCACCCAUGUUAACGUGAUG	52.2	270	–	–
UGUGUGUGACAGGAUAUGCAGGUUAUGAGACGGGUAGAAGGGUCUACAUGAGGAUCACCCAUGUGGCCGGUUGG	18	16.9	–	–
GUAAUACAUGAGGAUCACCCAUGUAAGGAUAUGCUAGCGGUCGGCUGACUGACUGCUAGCAGAAGGUACAUGAU	85.1	128	–	–
GUCUGGUUAGGAUAUACAGUGUCCACGAGUUAGUUGCCCUAACAUGAGGAUCACCCAUGUAGAAGGAGCGAGAA	22.2	22.6	–	–
UUAUUUAUACAAGGAUAUCAAUUAUAUACACAUCCUACAUGAGGAUCACCCAUGUUUUAUUUUUUUGAGAAGGUGUAUUGUCGG	–	–	21.2	27.6
GGGUACAUCGGAGGAUAUCAUGUAUAGACAUGAGGAUCACCCAUGUCGUACGAGAGUACGGAGAUUGAGAAGGCCGAUGUACCG	–	–	20.7	17.3
CUCUUAGCAGGAUAUACAUUAUCCCAGUCAUGGUCGGCGACACAUGAGGAUCACCCAUGUAGAAGGGCUAUGAG	23.4	52.8	–	–
AGAAACUACGAGAAGGACAUAUGACCAAGAACAAACAUGAGGAUCACCCAUGUAGGAUAUCGUAGUUUCAGGAUCGUGAGAUCA	6.29	12.9	–	–
AACGUGUCAGGAUAUGCUGCUCGUCACGAAAGUGAUGAGUAGCAGAAGGGACAUGAGGAUCACCCAUGUAAAGA	153	101	–	–
GGGUAGGACAGAGGAUAUACGUGCUAGAGAUACUAGCAAAAUUUCCUCACAUGAGGAUCACCCAUGUAGAAGGCUGUCCUAUCG	16.9	397	–	–
UGUUACUAGUAAGGAUAUACUAGCGAUAAGCUAGUAGAAGGUACAGUCUUUUGUAUAUCAUGUUUACAUGAGGAUCACCCAUGU	–	–	9.09	7.49
AGAAACUACGAGAAGGACAUGUGGUCCUUCAGUUACAUGAGGAUCACCCAUGUAGGAUAUCGUAGUUUCAGGAUCGUGAGAUCA	40.8	12.3	–	–
UUGGAUGUCGUAGGAUAUGUAGGAUAUUCCUACAUGAGGAUCACCCAUGUUGACAUGGAAGAAGGACAGAAGGACGAUGUCCAU	–	–	209	5.03
GGUACUAUCACAGGAUAUGCUUUCCUUUGGGAAGCAGAAGGGUGUAACAUGAGGAUCACCCAUGUGGUGCCAGGGCGCGAGCCC	–	–	137	16.7
UAUUAGCUAGGAUAUACAUGAGGAUCACCCAUGUCACGGGUCAACUUGUCCUAUGCGUGUAGAAGGAGCGACCC	17.7	21.7	–	–
CACGUCUGGAAACGGAGCGGCCAACAUGAGGAUCACCCAUGUGAGGAUAUGCCUACUAAAAGUAGGCAGAAGGCGCAAUUGGCA	31.2	44.7	–	–
